The values below come from ChEMBL document CHEMBL1671691 (Antimicrob Agents Chemother, 2010).

In general, EC50 refers to the concentration giving half of the maximal effect.

The test system of assay [1] is Influenza A virus. As to the kind of experiment: Antiviral activity against adamantane-resistant zanamivir-,oseltamivir-susceptible Influenza A virus (A/Washington/01/2007(H3N2)) harboring M2 S31N mutant infected in MDCK cells assessed as inhibition of viral replication after 3 days by microscopic analysis using crystal violet stain. Type of assay: functional, organism-based. Put shortly:
(§1)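 Confluent MDCK-ATCC monolayers infected with virus diluted to give 15–45 plaques/well. Adsorption 1 h at 37°C without drug, then washed. Overlaid with 0.8% agarose in MEM containing drug plus TPCK-trypsin: 3 μg/ml for seasonal viruses, 2 μg/ml for 2009 A(H1N1). Incubated 3 days at 37°C, 5% CO2. Ethanol-fixed, crystal violet-stained, plaques counted. EC50 by curve fit; duplicates on three occasions, mean ± SD.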

In assay [2] the test system is Influenza B virus. The assay can be described thus: Antiviral activity against oseltamivir-susceptible zanamivir-, adamantane-resistant Influenza B virus B/Memphis/20/1996 harboring neuraminidase R152K mutant infected in MDCK cells assessed as inhibition of viral replication after 3 days by microscopic analysis using crystal violet stain. Type of assay: functional, cell-based, B/Memphis/20/96.

In assay [3] the test system is Influenza A virus. The assay can be described thus: Antiviral activity against adamantane-, zanamivir-susceptible oseltamivir-resistant Influenza A virus (A/Georgia/20/2006(H1N1)) harboring neuraminidase H274Y mutant infected in MDCK cells assessed as inhibition of viral replication after 3 days by microscopic analysis using crystal violet stain. Type of assay: functional, organism-based. The method, boiled down:
as §1

Assay [4] relates to Influenza B virus. As to the kind of experiment: microbe, parasite or virus in culture. The conditions noted are these: B/Memphis/20/96, MDCK, 72 h.
Assay [5] concerns Influenza A virus. The assay can be described thus: Antiviral activity against adamantane-resistant zanamivir-,oseltamivir-susceptible Influenza A virus (A/Florida/01/2009(H3N2)) harboring M2 S31N mutant infected in MDCK cells assessed as inhibition of viral replication after 3 days by microscopic analysis using crystal violet stain. Type of assay: functional, organism-based. The method, boiled down:
as §1

Assay [6] deals with Influenza A virus. The assay can be described thus: Antiviral activity against oseltamivir-susceptible zanamivir-, adamantane-resistant Influenza A virus (A/Texas/12/2007 (clone)(H3N2)) harboring neuraminidase E119I mutant and harboring M2 S31N mutant infected in MDCK cells assessed as inhibition of viral replication after 3 days by microscopic analysis using crystal violet stain. Type of assay: functional, organism-based, Influenza A virus (A/Texas/12/2007(H3N2)).

Consider `NC(=O)c1ncn([C@@H]2O[C@H](CO)[C@@H](O)[C@H]2O)n1` [RIBAVIRIN], for which the EC50 in the assay with Influenza A virus [1] is 35.6 µM; in the assay with Influenza B virus [2] it was 25 µM; with Influenza A virus [3], 19.7 µM; in the assay on Influenza B virus [4] it was 13.9 µM; with Influenza A virus [5], 20.9 µM; with Influenza A virus [6] it was 46.7 µM.
